From ChEMBL document CHEMBL5303300, “EUbOPEN Chemogenomics Library - Multiplex” (2023)
“And” between values parts separate entries of the source, which are not always exact repeats. Equal entries are not always repeated.

Test system: Fibroblast
Assay: Multiplex assay against human fibroblast
Assay type: toxicity, cell-based
Settings: number of replicates 2
Procedure, shortened: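 At seeding, live cells were stained with Hoechst33342, BioTracker Green Microtubule Cytoskeleton Dye, MitoTracker Red and Annexin V Alexa Fluor 680. After compound addition they were imaged on a CQ1 microscope at 37°C and 5% CO2, and CellPathfinder machine-learning gating sorted them into Hoechst high-intensity objects or normal cells, with normal cells further split into healthy, pyknosed or fragmented nuclei and pyknosed cells into mitotic or apoptotic. Tubulin, mitochondrial-mass and membrane-permeability phenotypes are given as per cents of cells with healthy nuclei.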

[1] = 12 h, 1 µM, compound concentration 1 uM
[2] = 12 h, 10 µM, compound concentration 10 uM
[3] = 24 h, 1 µM, compound concentration 1 uM
[4] = 24 h, 10 µM, compound concentration 10 uM
[5] = 48 h, 1 µM, compound concentration 1 uM
[6] = 48 h, 10 µM, compound concentration 10 uM

CSc1cc2c(cc1C(F)(F)F)N(C(=O)Nc1cccnc1)CC2
Population Apoptotic (%) [1]: 50% and 34% | Population Fragmented Nuclei (%) [1]: 9% and 17% | Population Healthy Nuclei (%) [1]: 75% and 64% | Population Hoechst High Intensity Objects (%) [1]: 0% | Population Membrane Permeable-Phenotype (%) [1]: 6% and 2% | Population Mitochondria Different-Phenotype (%) [1]: 0% and 2% | Population Mitotic Cells (%) [1]: 50% and 65% | Population Normal (%) [1]: 100% | Population Pyknosed Nuclei (%) [1]: 15% and 17% | Population Tubulin-Different-Phenotype (%) [1]: 5% and 10% | Total Cell Count [1]: 144 and 180 | Population Apoptotic (%) [2]: 22% and 26% | Population Fragmented Nuclei (%) [2]: 4% and 13% | Population Healthy Nuclei (%) [2]: 84% and 71% | Population Hoechst High Intensity Objects (%) [2]: 0% | Population Membrane Permeable-Phenotype (%) [2]: 2% and 5% | Population Mitochondria Different-Phenotype (%) [2]: 0% | Population Mitotic Cells (%) [2]: 77% and 73% | Population Normal (%) [2]: 100% | Population Pyknosed Nuclei (%) [2]: 11% and 15% | Population Tubulin-Different-Phenotype (%) [2]: 8% and 2% | Total Cell Count [2]: 162 and 152 | Population Apoptotic (%) [3]: 42% and 51% | Population Fragmented Nuclei (%) [3]: 5% and 14% | Population Healthy Nuclei (%) [3]: 80% and 65% | Population Hoechst High Intensity Objects (%) [3]: 0% | Population Membrane Permeable-Phenotype (%) [3]: 1% and 4% | Population Mitochondria Different-Phenotype (%) [3]: 0% | Population Mitotic Cells (%) [3]: 57% and 48% | Population Normal (%) [3]: 100% and 99% | Population Pyknosed Nuclei (%) [3]: 13% and 20% | Population Tubulin-Different-Phenotype (%) [3]: 9% and 11% | Total Cell Count [3]: 142 and 185 | Population Apoptotic (%) [4]: 20% and 33% | Population Fragmented Nuclei (%) [4]: 9% and 15% | Population Healthy Nuclei (%) [4]: 81% and 73% | Population Hoechst High Intensity Objects (%) [4]: 0% | Population Membrane Permeable-Phenotype (%) [4]: 4% and 3% | Population Mitochondria Different-Phenotype (%) [4]: 0% | Population Mitotic Cells (%) [4]: 80% and 66% | Population Normal (%) [4]: 100% | Population Pyknosed Nuclei (%) [4]: 8% and 11% | Population Tubulin-Different-Phenotype (%) [4]: 9% and 3% | Total Cell Count [4]: 173 and 156 | Population Apoptotic (%) [5]: 55% and 70% | Population Fragmented Nuclei (%) [5]: 14% and 16% | Population Healthy Nuclei (%) [5]: 73% and 70% | Population Hoechst High Intensity Objects (%) [5]: 0% | Population Membrane Permeable-Phenotype (%) [5]: 5% and 8% | Population Mitochondria Different-Phenotype (%) [5]: 0% | Population Mitotic Cells (%) [5]: 44% and 29% | Population Normal (%) [5]: 99% and 100% | Population Pyknosed Nuclei (%) [5]: 11% and 12% | Population Tubulin-Different-Phenotype (%) [5]: 4% and 7% | Total Cell Count [5]: 158 and 187 | Population Apoptotic (%) [6]: 54% and 46% | Population Fragmented Nuclei (%) [6]: 7% and 14% | Population Healthy Nuclei (%) [6]: 86% and 76% | Population Hoechst High Intensity Objects (%) [6]: 0% | Population Membrane Permeable-Phenotype (%) [6]: 3% and 2% | Population Mitochondria Different-Phenotype (%) [6]: 0% | Population Mitotic Cells (%) [6]: 45% and 53% | Population Normal (%) [6]: 100% | Population Pyknosed Nuclei (%) [6]: 5% and 9% | Population Tubulin-Different-Phenotype (%) [6]: 4% and 3% | Total Cell Count [6]: 188 and 164

CC(C)c1c(NC(=O)Nc2ccc(Cl)cc2)c(=O)n(-c2ccccc2)n1C
Population Apoptotic (%) [1]: 30% and 36% | Population Fragmented Nuclei (%) [1]: 9% and 13% | Population Healthy Nuclei (%) [1]: 77% and 68% | Population Hoechst High Intensity Objects (%) [1]: 0% | Population Membrane Permeable-Phenotype (%) [1]: 5% and 3% | Population Mitochondria Different-Phenotype (%) [1]: 0% | Population Mitotic Cells (%) [1]: 69% and 63% | Population Normal (%) [1]: 100% and 99% | Population Pyknosed Nuclei (%) [1]: 13% and 17% | Population Tubulin-Different-Phenotype (%) [1]: 11% and 7% | Total Cell Count [1]: 175 and 269 | Population Apoptotic (%) [2]: 34% and 46% | Population Fragmented Nuclei (%) [2]: 9% and 7% | Population Healthy Nuclei (%) [2]: 68% | Population Hoechst High Intensity Objects (%) [2]: 0% | Population Membrane Permeable-Phenotype (%) [2]: 2% and 11% | Population Mitochondria Different-Phenotype (%) [2]: 1% | Population Mitotic Cells (%) [2]: 65% and 53% | Population Normal (%) [2]: 99% and 100% | Population Pyknosed Nuclei (%) [2]: 21% and 24% | Population Tubulin-Different-Phenotype (%) [2]: 12% and 21% | Total Cell Count [2]: 122 and 191 | Population Apoptotic (%) [3]: 34% and 35% | Population Fragmented Nuclei (%) [3]: 10% and 14% | Population Healthy Nuclei (%) [3]: 75% and 71% | Population Hoechst High Intensity Objects (%) [3]: 0% | Population Membrane Permeable-Phenotype (%) [3]: 5% and 6% | Population Mitochondria Different-Phenotype (%) [3]: 0% and 1% | Population Mitotic Cells (%) [3]: 65% and 64% | Population Normal (%) [3]: 100% | Population Pyknosed Nuclei (%) [3]: 13% | Population Tubulin-Different-Phenotype (%) [3]: 14% and 5% | Total Cell Count [3]: 166 and 271 | Population Apoptotic (%) [4]: 48% and 35% | Population Fragmented Nuclei (%) [4]: 5% and 6% | Population Healthy Nuclei (%) [4]: 73% and 65% | Population Hoechst High Intensity Objects (%) [4]: 0% | Population Membrane Permeable-Phenotype (%) [4]: 7% and 6% | Population Mitochondria Different-Phenotype (%) [4]: 0% | Population Mitotic Cells (%) [4]: 52% and 64% | Population Normal (%) [4]: 100% | Population Pyknosed Nuclei (%) [4]: 20% and 27% | Population Tubulin-Different-Phenotype (%) [4]: 13% | Total Cell Count [4]: 123 and 204 | Population Apoptotic (%) [5]: 79% and 65% | Population Fragmented Nuclei (%) [5]: 14% and 17% | Population Healthy Nuclei (%) [5]: 71% and 74% | Population Hoechst High Intensity Objects (%) [5]: 0% | Population Membrane Permeable-Phenotype (%) [5]: 2% and 6% | Population Mitochondria Different-Phenotype (%) [5]: 0% | Population Mitotic Cells (%) [5]: 20% and 34% | Population Normal (%) [5]: 100% | Population Pyknosed Nuclei (%) [5]: 13% and 8% | Population Tubulin-Different-Phenotype (%) [5]: 8% and 4% | Total Cell Count [5]: 174 and 274 | Population Apoptotic (%) [6]: 53% and 47% | Population Fragmented Nuclei (%) [6]: 17% and 14% | Population Healthy Nuclei (%) [6]: 70% and 62% | Population Hoechst High Intensity Objects (%) [6]: 0% | Population Membrane Permeable-Phenotype (%) [6]: 8% and 10% | Population Mitochondria Different-Phenotype (%) [6]: 0% | Population Mitotic Cells (%) [6]: 46% and 52% | Population Normal (%) [6]: 100% and 99% | Population Pyknosed Nuclei (%) [6]: 11% and 23% | Population Tubulin-Different-Phenotype (%) [6]: 12% and 13% | Total Cell Count [6]: 134 and 222
